Laboratory results published in ChEMBL document CHEMBL3091376, “Design, synthesis and in vitro anticancer evaluation of 4,6-diamino-1,3,5-triazine-2-carbohydrazides and -carboxamides” (Bioorg Med Chem Lett, 2013).
pIC50: −log10 of the molar value. Counter-ions that a name gives are not always drawn. Peptide text beside a SMILES is read from it. * marks the point of attachment. Cbz = O=C(OCc1ccccc1)*

How the values were obtained:
[1] = Growth inhibition of human MCF10A cells after 72 hrs by CellTiter-Blue assay; type: cell-based; settings: MCF-10A
In short: (§1)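 CellTiter-Blue viability assay after 72 h exposure to test compound. IC50 (μM) reported as the mean of triplicates with standard deviation. Some values are approximate owing to low solubility in medium.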

[2] = tested on: MDA-MB-231; experiment: Growth inhibition of human MDA-MB-231 cells after 72 hrs by CellTiter-Blue assay; type: functional, cell-based; settings: MDA-MB-231, 72 h; in short: as §1
[3] = tested on: MCF7; experiment: Growth inhibition of human MCF7 cells after 72 hrs by CellTiter-Blue assay; type: functional, cell-based; settings: MCF7, 72 h; in short: as §1

Row | pIC50 [2] | pIC50 [3] | Compound | pIC50 [1]
1 | – | – | COc1cccc2c1C(=O)c1c(O)c3c(c(O)c1C2=O)C[C@@](O)(C(=O)CO)C[C@@H]3O[C@H]1C[C@H](N)[C@H](O)[C@H](C)O1 [DOXORUBICIN HYDROCHLORIDE] | 5.95
2 | 6.74 | 6.89 | CC(C)C[C@@H](C=O)NC(=O)[C@H](CC(C)C)NC(=O)[C@H](CC(C)C)NC(=O)OCc1ccccc1 [MG-132] (Cbz-Leu-Leu-Leu-aldehyde) | 6.54
